Consider 53 compounds from ChEMBL document CHEMBL1795316, “Synthesis and biological evaluation of α-ketoamides as inhibitors of the Dengue virus protease with antiviral activity in cell-culture” (Bioorg Med Chem, 2011).

What is called inhibition is the change of the read-out against control, counted positive when it falls. Higher therefore signals strong suppression.

One data set relates to Dengue virus. Description: Inhibition of Dengue virus NS2B-NS3 serine protease expressed in Escherichia coli BL 21 (DE3) at 50 uM preincubated for 15 mins before substrate addition measured after 15 mins by fluorimetric analysis. In short, it runs like this: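 Recombinant NS2B hydrophilic cofactor linked through a glycine linker to NS3pro, His-purified on Ni2+ resin. Enzyme preincubated 15 min with inhibitor at 50 μM. Internally quenched substrate added to 50 μM final. Fluorescence read at ex 320/em 405 nm for 15 min, with initial slope per second as activity. Triplicate runs averaged.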

In data set [1] the target is Genome polyprotein (West Nile virus) (UniProt P06935). The data set can be described thus: Inhibition of West Nile virus NS2B-NS3 serine protease at 50 uM preincubated for 15 mins before substrate addition measured after 15 mins by fluorimetric analysis. In short, it runs like this: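 WNV NS2B-NS3 protease at 150 nM final, preincubated 15 min with inhibitor at 50 μM. Abz-GLKRGG-3-(NO2)Y internally quenched substrate added to 50 μM final. Continuous fluorescence read for 15 min, with initial slope per second as activity.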
Genome polyprotein (West Nile virus), sequence (P06935 whole entry): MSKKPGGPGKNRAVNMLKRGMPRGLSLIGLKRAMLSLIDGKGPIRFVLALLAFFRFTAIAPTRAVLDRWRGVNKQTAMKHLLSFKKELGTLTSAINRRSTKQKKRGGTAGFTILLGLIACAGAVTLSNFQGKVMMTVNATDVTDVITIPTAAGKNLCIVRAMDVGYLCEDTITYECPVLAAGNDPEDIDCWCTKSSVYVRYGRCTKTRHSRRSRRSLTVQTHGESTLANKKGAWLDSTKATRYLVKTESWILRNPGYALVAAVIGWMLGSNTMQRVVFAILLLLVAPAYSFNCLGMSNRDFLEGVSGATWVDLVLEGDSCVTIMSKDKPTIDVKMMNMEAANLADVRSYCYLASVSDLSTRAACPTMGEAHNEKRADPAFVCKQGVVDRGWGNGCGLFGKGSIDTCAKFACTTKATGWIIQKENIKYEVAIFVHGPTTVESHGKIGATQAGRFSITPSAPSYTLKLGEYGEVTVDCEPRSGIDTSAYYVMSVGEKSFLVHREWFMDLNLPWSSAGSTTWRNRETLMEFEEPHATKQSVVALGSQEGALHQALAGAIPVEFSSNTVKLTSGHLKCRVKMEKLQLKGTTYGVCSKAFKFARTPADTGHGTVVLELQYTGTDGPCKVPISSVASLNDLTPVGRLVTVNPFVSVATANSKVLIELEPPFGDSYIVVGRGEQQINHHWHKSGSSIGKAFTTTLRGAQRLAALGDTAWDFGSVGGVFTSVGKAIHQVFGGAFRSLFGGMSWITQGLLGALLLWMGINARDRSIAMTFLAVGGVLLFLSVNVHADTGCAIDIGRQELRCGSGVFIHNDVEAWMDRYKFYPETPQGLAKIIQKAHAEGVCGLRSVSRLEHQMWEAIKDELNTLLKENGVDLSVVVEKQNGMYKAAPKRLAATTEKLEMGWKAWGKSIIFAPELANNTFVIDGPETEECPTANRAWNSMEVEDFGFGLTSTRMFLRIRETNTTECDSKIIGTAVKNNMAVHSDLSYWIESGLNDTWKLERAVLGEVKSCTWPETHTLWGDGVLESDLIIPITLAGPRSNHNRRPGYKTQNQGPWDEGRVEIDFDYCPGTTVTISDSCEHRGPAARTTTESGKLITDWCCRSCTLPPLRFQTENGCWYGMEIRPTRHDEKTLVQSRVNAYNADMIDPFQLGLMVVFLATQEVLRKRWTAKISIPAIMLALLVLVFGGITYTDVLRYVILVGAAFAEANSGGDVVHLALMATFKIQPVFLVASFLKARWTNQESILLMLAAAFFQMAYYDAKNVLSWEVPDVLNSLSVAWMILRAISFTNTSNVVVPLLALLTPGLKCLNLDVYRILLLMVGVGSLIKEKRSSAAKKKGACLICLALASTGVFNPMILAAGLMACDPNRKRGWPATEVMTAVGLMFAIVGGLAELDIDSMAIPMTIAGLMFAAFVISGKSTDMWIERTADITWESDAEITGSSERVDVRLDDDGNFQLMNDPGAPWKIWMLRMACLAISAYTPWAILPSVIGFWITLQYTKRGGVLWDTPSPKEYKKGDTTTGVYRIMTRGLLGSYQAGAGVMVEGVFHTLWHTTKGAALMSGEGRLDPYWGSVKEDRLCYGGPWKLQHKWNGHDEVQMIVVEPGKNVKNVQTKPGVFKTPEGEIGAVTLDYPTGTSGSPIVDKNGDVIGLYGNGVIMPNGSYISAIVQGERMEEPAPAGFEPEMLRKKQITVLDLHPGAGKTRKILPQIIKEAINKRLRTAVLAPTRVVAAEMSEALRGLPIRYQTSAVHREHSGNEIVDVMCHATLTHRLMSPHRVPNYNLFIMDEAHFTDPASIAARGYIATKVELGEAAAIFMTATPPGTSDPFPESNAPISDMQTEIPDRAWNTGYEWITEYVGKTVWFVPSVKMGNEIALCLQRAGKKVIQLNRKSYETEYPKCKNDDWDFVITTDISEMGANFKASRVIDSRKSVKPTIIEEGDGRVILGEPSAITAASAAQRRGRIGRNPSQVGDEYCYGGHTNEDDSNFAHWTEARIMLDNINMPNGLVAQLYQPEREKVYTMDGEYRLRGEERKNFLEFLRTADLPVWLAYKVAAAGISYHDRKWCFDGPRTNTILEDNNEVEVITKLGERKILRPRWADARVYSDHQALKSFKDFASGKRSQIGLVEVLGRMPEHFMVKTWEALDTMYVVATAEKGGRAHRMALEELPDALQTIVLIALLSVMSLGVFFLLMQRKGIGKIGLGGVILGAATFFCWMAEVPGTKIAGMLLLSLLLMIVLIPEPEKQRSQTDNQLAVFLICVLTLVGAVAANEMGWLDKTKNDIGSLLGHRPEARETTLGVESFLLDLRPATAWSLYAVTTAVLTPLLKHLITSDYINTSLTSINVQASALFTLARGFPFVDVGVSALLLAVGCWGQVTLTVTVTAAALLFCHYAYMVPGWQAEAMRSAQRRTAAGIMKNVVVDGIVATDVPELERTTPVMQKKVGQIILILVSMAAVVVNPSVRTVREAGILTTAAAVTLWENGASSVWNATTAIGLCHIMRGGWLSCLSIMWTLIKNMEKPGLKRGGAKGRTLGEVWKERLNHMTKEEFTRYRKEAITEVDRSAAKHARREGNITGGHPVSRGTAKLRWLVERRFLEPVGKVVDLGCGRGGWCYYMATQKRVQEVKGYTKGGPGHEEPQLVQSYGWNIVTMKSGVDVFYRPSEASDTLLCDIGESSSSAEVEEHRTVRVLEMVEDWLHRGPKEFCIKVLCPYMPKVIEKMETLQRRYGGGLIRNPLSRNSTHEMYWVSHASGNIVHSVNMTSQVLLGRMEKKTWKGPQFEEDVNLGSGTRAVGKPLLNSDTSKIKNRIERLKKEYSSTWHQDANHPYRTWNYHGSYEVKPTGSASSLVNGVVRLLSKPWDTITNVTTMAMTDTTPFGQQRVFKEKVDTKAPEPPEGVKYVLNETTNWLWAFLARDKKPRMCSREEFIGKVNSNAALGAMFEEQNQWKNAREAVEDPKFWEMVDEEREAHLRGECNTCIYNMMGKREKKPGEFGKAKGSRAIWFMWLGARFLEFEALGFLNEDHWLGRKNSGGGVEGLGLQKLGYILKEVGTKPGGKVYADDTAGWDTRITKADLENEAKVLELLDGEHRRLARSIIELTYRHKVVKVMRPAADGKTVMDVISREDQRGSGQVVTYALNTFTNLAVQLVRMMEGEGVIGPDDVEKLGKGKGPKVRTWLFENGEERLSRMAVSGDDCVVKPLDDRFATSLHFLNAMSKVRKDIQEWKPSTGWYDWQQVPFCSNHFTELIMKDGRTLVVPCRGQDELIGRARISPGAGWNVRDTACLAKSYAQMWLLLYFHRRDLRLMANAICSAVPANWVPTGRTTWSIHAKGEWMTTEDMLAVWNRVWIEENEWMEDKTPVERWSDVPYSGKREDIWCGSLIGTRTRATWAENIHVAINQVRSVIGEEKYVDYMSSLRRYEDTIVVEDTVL

Data set [2] deals with Prothrombin (Homo sapiens) (UniProt P00734). The data set can be described thus: Inhibition of thrombin at 25 uM preincubated for 15 mins before Boc-Val-Pro-Arg-AMC substrate addition measured after 10 mins by microtiter fluorescence plate reader analysis.
For data set [3], the system named is dengue virus type 2. Description: Antiviral activity against Dengue virus 2 infected in human Huh-7 cells assessed as inhibition of viral replication at 1 to 25 uM treated 4 hrs after infection measured after 24 hrs by reporter gene assay. Format: functional, organism-based. A general note: In a reporter assay the amount or activity of a reporter protein is the signal.

Data set [4] deals with dengue virus type 2. Description: Antiviral activity against Dengue virus 2 infected in human Huh-7 cells assessed as reduction of viral titers at non-cytotoxic concentration after 24 hrs by reporter gene assay relative to control. Format: functional. In short, it runs like this:
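Huh-7 cells were infected with wild-type DenV-2 at an MOI of 1 TCID50 per cell. Compounds were added to the supernatants 4 h post-infection, with 1% final DMSO as the diluent control. Infectious titers were determined 24 h post-infection by limiting-dilution assay, with three independent experiments. Cytotoxicity was measured in Huh-7-Fluc cells after 48 h at 37 °C by luciferase read-out and visual inspection.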

The next data set deals with Huh-7. The data set can be described thus: Cytotoxicity against human HuH7 cells assessed as reduction of cell viability at up to 100 uM after 48 hrs by luciferase assay. In kind it is cell-based. The settings on record: huh-7, 48 h. In short, it runs like this: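 Huh-7-Fluc cells exposed to compounds up to 100 μM for 48 h at 37 °C, 5% CO2. Cells then lysed and luciferase activity read as a surrogate of viability, alongside visual inspection of cells.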

Activity calls are given as the source filed them. The calls are words filed in the database; no cut-off is given here.

`COc1ccc(/C=C/C(=O)C(=O)NC(C)(C)C)c(OC)c1OC` had an inhibition in the data set with Dengue virus of 27.8%.
On the same count and under the same terms, then `CC(C)(C)NC(=O)C(=O)/C=C/c1cccc(F)c1`, with 16.8%; and `CN(C)C(=O)C(=O)/C=C/c1ccccc1`, with 29%.
`CC(C)(C)NC(=O)C(=O)/C=C/c1ccc(Cl)cc1`: the values for the inhibition (in the data set with Dengue virus; in data set [1]; in data set [2]) were 15.9%, 6.3% and 6.7%, respectively.
On to `CC(C)(C)NC(=O)C(=O)/C=C/c1ccc(O)cc1`, for which the inhibition with Dengue virus amounted to 37.6%; in data set [1] it was 31.4%; in data set [2], 17.3%.
Compound `O=C(/C=C/c1ccccc1)C(=O)NCc1ccccc1` yielded an inhibition in the data set with Dengue virus of 14.6%.
Turning to `CC(=O)n1cc(/C=C/C(=O)C(=O)NC(C)(C)C)c2ccccc21`, the inhibition with Dengue virus is 29.8%.
Same read-out and setting: next, `CC(C)(C)NC(=O)C(=O)/C=C/c1cccnc1`: 23.3%; `COc1cccc(/C=C/C(=O)C(=O)NC(C)(C)C)c1`: 17.8%.
Take `CC(C)(C)NC(=O)C(=O)CCc1ccccc1`: the inhibition with Dengue virus is 0%. Also, in the data set on dengue virus type 2 [3], the outcome was inactive.
For `O=C(/C=C/c1ccccc1)C(=O)NCC1CCCO1` (stereo unspecified), in the data set on Dengue virus, the inhibition stood at 28.9%.
In the case of `O=C(/C=C/c1ccccc1)C(=O)NC1CC1`, the inhibition with Dengue virus turned out to be 31.2%; in data set [1], 20%; in data set [2] it was 17.1%.
The compound `CCC/C=C/C(=O)C(=O)NC(C)(C)C` returned an inhibition with Dengue virus of 4.4%.
Turning to `CC(C)(C)NC(=O)C(=O)/C=C/c1ccccc1`, the inhibition with Dengue virus amounted to 26.3%; in data set [1], 20%; in data set [2] it was 19.6%.
As to `O=C(/C=C/c1ccccc1)C(=O)N1CCOCC1`, the inhibition in the data set with Dengue virus amounted to 30.8%.
In the case of `O=C(/C=C/c1ccccc1)C(=O)NCc1ccncc1`, the inhibition with Dengue virus was found to be 29.9%.
As for `CC(=O)OCCNC(=O)C(=O)/C=C/c1ccccc1`, the inhibition is 35.8% in the data set with Dengue virus, 29.8% in data set [1] and 16.3% in data set [2].
With `O=C(/C=C/c1ccccc1)C(=O)NC1CCCCC1`, the inhibition in the data set on Dengue virus was 14.5%.
As to `O=C(/C=C/c1ccccc1)C(=O)NCc1ccccn1`, the inhibition in the data set with Dengue virus stood at 29.4%.
`CC(C)(C)NC(=O)C(=O)/C=C/c1ccc(Br)cc1` registered an inhibition in the data set with Dengue virus of 15.1%.
Turning to `CC(C)(C)NC(=O)C(=O)/C=C/c1ccc(N)cc1`, the values for the inhibition (in the data set on Dengue virus; in data set [1]; in data set [2]) were 40.6%, 39.5% and 21.1%, respectively.
Turning to `CCCCCNC(=O)C(=O)/C=C/c1ccccc1`, in the data set on Dengue virus, the inhibition was 25.9%.
As for `CC(C)(C)NC(=O)C(=O)/C=C/c1cccc([N+](=O)[O-])c1`, the inhibition with Dengue virus turned out to be 9.6%.
Still for that read-out and setting: next, `CC(C)(C)NC(=O)C(=O)/C=C/c1ccc([N+](=O)[O-])cc1`: 12.7%; `CC(=O)Nc1ccc(/C=C/C(=O)C(=O)NC(C)(C)C)cc1`: 32.9%; `Cn1cc(/C=C/C(=O)C(=O)NC(C)(C)C)c2ccccc21`: 31.3%.
The same measure, in the same setting: next, `CC(C)(C)NC(=O)C(=O)/C=C/c1ccc2ccccc2c1`: 8.9%; `CC(C)(C)NC(=O)C(=O)C1CCCCC1`: 21.5%.
For the compound `CC(C)(C)NC(=O)C1(/C=C/c2ccccc2)CO1` (stereo unspecified), the results for the inhibition (in the data set on Dengue virus; in data set [1]; in data set [2]) were 12.6%, 20.3% and 12.1%, respectively.
Regarding `CNC(=O)/C=C/c1ccccc1`, the inhibition in the data set with Dengue virus is 15.2%.
`CC(C)(C)NC(=O)C(O)/C=C/c1ccccc1` (stereo unspecified) displayed an inhibition in the data set on Dengue virus of 8.2%.
Turning to `CC(C)NC(=O)C(=O)/C=C/c1ccccc1`, the inhibition with Dengue virus amounted to 23.8%.
On the same count and under the same terms, then `CC(C)(C)NC(=O)C(=O)C1CC1c1ccccc1` (stereo unspecified), with 7.4%.
On to `COc1ccc(/C=C/C(=O)C(=O)NC(C)(C)C)cc1OC`, for which the figures for the inhibition (with Dengue virus; in data set [1]; in data set [2]) were 36.1%, 31% and 22.5%, respectively. In the data set with dengue virus type 2 [3], the outcome was Active.
For the compound `CN(C)c1ccc(/C=C/C(=O)C(=O)NC(C)(C)C)cc1`, the inhibition turned out to be 13.8% in the data set with Dengue virus, 33.9% in data set [1] and 28.9% in data set [2].
On the same counts, the results for `COc1ccc(/C=C/C(=O)C(=O)NC(C)(C)C)cc1` are 16.7%, 27.3% and 14.2%.
The like results for `CC(NC(=O)C(=O)/C=C/c1ccccc1)c1ccccc1` (stereo unspecified) were, in that order, 0%, 12.2% and 5.1%.
Compound `CC(C)(C)NC(=O)C(=O)/C=C/c1ccccc1[N+](=O)[O-]` yielded an inhibition in the data set on Dengue virus of 12.9%.
Regarding `C/C(=C\c1ccccc1)C(=O)C(=O)NC(C)(C)C`, the results for the inhibition (in the data set with Dengue virus; in data set [1]; in data set [2]) were 25.6%, 0% and 5.7%, respectively.
In the data set with Dengue virus, `CC(C)(C)NC(=O)C(=O)/C=C/c1ccccn1` showed an inhibition of 27.7%.
On the same count and under the same terms, next, `CNC(=O)C(=O)/C=C/c1ccccc1`: 26.9%; `CC(C)(C)NC(=O)C(=O)Cc1ccccc1`: 20.4%.
The same measure, in the same setting: then `CC(C)(C)NC(=O)C(=O)/C=C/c1cccs1`, with 27.6%; and `CC(C)(C)NC(=O)C(=O)c1ccccc1`, with 6.9%.
For `CC(C)(C)NC(=O)C(=O)/C=C/c1c[nH]c2ccccc12`, the figures for the inhibition (in the data set on Dengue virus; in data set [1]; in data set [2]) were 39.1%, 40.6% and 16.9%, respectively. Besides, in the data set on dengue virus type 2 [4], the “fold change (FC)” value is listed as 1000. The Activity result in the data set with Huh-7 is recorded as “Non-toxic”. For the same compound, the result with dengue virus type 2 [3] was Active.
Turning to `O=C(/C=C/c1ccccc1)C(=O)NCCO`, in the data set with Dengue virus, the inhibition came out at 26.1%.
On to `COC(=O)[C@H](CO)NC(=O)C(=O)/C=C/c1ccccc1`, for which the inhibition in the data set on Dengue virus was 35.1%; in data set [1], 27.5%; in data set [2] it was 12.6%.
Regarding `CC(C)(C)NC(=O)C(=O)/C=C/c1ccc(F)cc1`, the inhibition in the data set on Dengue virus was determined as 23.9%.
Still for that read-out and setting: then `CC(C)(C)NC(=O)C(=O)/C=C/c1ccc(C#N)cc1`, with 13.5%; and `CC(C)(C)NC(=O)C(=O)/C=C/c1ccncc1`, with 18.4%.
Same read-out and setting: next, `CC(C)c1ccc(/C=C/C(=O)C(=O)NC(C)(C)C)cc1`: 25.5%.
The same measure, in the same setting: next, `C/C(=C\C(=O)C(=O)NC(C)(C)C)c1ccccc1`: 19.6%.
As for `COc1ccccc1/C=C/C(=O)C(=O)NC(C)(C)C`, in the data set with Dengue virus, the inhibition turned out to be 23.3%.
